Test results reported in ChEMBL document CHEMBL5303300, “EUbOPEN Chemogenomics Library - Multiplex” (2023).
Several values for one entry are separate records, joined by “and”; a condition that tells them apart may be missing. Equal entries are not always repeated.

Tests used:
[1] = system: Fibroblast; assay: Multiplex assay against human fibroblast; assay type: toxicity, cell-based; conditions: number of replicates 2
Procedure, shortened: (§1)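 Cells stained live at seeding with Hoechst33342, BioTracker Green Microtubule Cytoskeleton Dye, MitoTracker Red and Annexin V Alexa Fluor 680 were imaged on a CQ1 microscope at 37°C and 5% CO2 after compound addition. Their classification by CellPathfinder machine-learning gating ran from Hoechst high-intensity objects versus normal cells, to healthy, pyknosed or fragmented nuclei among normal cells, to mitotic or apoptotic among pyknosed cells. Tubulin, mitochondrial-mass and membrane-permeability phenotypes are per cents of healthy-nucleus cells.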

[2] = system: HEK-293T; assay: Multiplex assay against HEK293T; assay type: toxicity, cell-based; conditions: human, number of replicates 2; procedure, shortened: as §1
[3] = 12 h, 1 µM, compound concentration 1 uM
[4] = 12 h, 10 µM, compound concentration 10 uM
[5] = 24 h, 1 µM, compound concentration 1 uM
[6] = 24 h, 10 µM, compound concentration 10 uM
[7] = 48 h, 1 µM, compound concentration 1 uM
[8] = 48 h, 10 µM, compound concentration 10 uM

CCc1ncnc(N2CCN(C(C)=O)CC2)c1C#Cc1ccc(N)nc1.Cl.Cl
Population Apoptotic (%) [1, 3]: 39% and 41%
Population Fragmented Nuclei (%) [1, 3]: 26% and 16%
Population Healthy Nuclei (%) [1, 3]: 48% and 55%
Population Hoechst High Intensity Objects (%) [1, 3]: 0%
Population Membrane Permeable-Phenotype (%) [1, 3]: 8% and 9%
Population Mitochondria Different-Phenotype (%) [1, 3]: 1% and 2%
Population Mitotic Cells (%) [1, 3]: 60% and 58%
Population Normal (%) [1, 3]: 99%
Population Pyknosed Nuclei (%) [1, 3]: 24% and 28%
Population Tubulin-Different-Phenotype (%) [1, 3]: 20% and 15%
Total Cell Count [1, 3]: 278 and 215
Population Apoptotic (%) [1, 4]: 47%
Population Fragmented Nuclei (%) [1, 4]: 19% and 25%
Population Healthy Nuclei (%) [1, 4]: 53% and 54%
Population Hoechst High Intensity Objects (%) [1, 4]: 0%
Population Membrane Permeable-Phenotype (%) [1, 4]: 4% and 8%
Population Mitochondria Different-Phenotype (%) [1, 4]: 4% and 0%
Population Mitotic Cells (%) [1, 4]: 52%
Population Normal (%) [1, 4]: 100%
Population Pyknosed Nuclei (%) [1, 4]: 26% and 19%
Population Tubulin-Different-Phenotype (%) [1, 4]: 41% and 42%
Total Cell Count [1, 4]: 180 and 245
Population Apoptotic (%) [1, 5]: 53% and 46%
Population Fragmented Nuclei (%) [1, 5]: 28% and 10%
Population Healthy Nuclei (%) [1, 5]: 46% and 64%
Population Hoechst High Intensity Objects (%) [1, 5]: 1% and 0%
Population Membrane Permeable-Phenotype (%) [1, 5]: 12% and 4%
Population Mitochondria Different-Phenotype (%) [1, 5]: 0% and 1%
Population Mitotic Cells (%) [1, 5]: 46% and 53%
Population Normal (%) [1, 5]: 98% and 99%
Population Pyknosed Nuclei (%) [1, 5]: 25% and 24%
Population Tubulin-Different-Phenotype (%) [1, 5]: 12% and 9%
Total Cell Count [1, 5]: 259 and 210
Population Apoptotic (%) [1, 6]: 65% and 63%
Population Fragmented Nuclei (%) [1, 6]: 18% and 31%
Population Healthy Nuclei (%) [1, 6]: 51% and 55%
Population Hoechst High Intensity Objects (%) [1, 6]: 0%
Population Membrane Permeable-Phenotype (%) [1, 6]: 4% and 6%
Population Mitochondria Different-Phenotype (%) [1, 6]: 5% and 0%
Population Mitotic Cells (%) [1, 6]: 34% and 36%
Population Normal (%) [1, 6]: 100% and 99%
Population Pyknosed Nuclei (%) [1, 6]: 29% and 12%
Population Tubulin-Different-Phenotype (%) [1, 6]: 37% and 27%
Total Cell Count [1, 6]: 176 and 264
Population Apoptotic (%) [1, 7]: 48% and 54%
Population Fragmented Nuclei (%) [1, 7]: 28% and 14%
Population Healthy Nuclei (%) [1, 7]: 58% and 75%
Population Hoechst High Intensity Objects (%) [1, 7]: 1% and 0%
Population Membrane Permeable-Phenotype (%) [1, 7]: 5% and 6%
Population Mitochondria Different-Phenotype (%) [1, 7]: 0%
Population Mitotic Cells (%) [1, 7]: 51% and 45%
Population Normal (%) [1, 7]: 98% and 99%
Population Pyknosed Nuclei (%) [1, 7]: 12% and 10%
Population Tubulin-Different-Phenotype (%) [1, 7]: 10% and 7%
Total Cell Count [1, 7]: 259 and 219
Population Apoptotic (%) [1, 8]: 62% and 68%
Population Fragmented Nuclei (%) [1, 8]: 13% and 21%
Population Healthy Nuclei (%) [1, 8]: 63% and 67%
Population Hoechst High Intensity Objects (%) [1, 8]: 0%
Population Membrane Permeable-Phenotype (%) [1, 8]: 5% and 1%
Population Mitochondria Different-Phenotype (%) [1, 8]: 8% and 0%
Population Mitotic Cells (%) [1, 8]: 37% and 32%
Population Normal (%) [1, 8]: 100%
Population Pyknosed Nuclei (%) [1, 8]: 22% and 10%
Population Tubulin-Different-Phenotype (%) [1, 8]: 36% and 25%
Total Cell Count [1, 8]: 163 and 231
Population Apoptotic (%) [2, 3]: 62% and 67%
Population Fragmented Nuclei (%) [2, 3]: 5% and 4%
Population Healthy Nuclei (%) [2, 3]: 80% and 82%
Population Hoechst High Intensity Objects (%) [2, 3]: 12% and 10%
Population Membrane Permeable-Phenotype (%) [2, 3]: 2% and 0%
Population Mitochondria Different-Phenotype (%) [2, 3]: 40% and 39%
Population Mitotic Cells (%) [2, 3]: 37% and 32%
Population Normal (%) [2, 3]: 87% and 89%
Population Pyknosed Nuclei (%) [2, 3]: 13% and 12%
Population Tubulin-Different-Phenotype (%) [2, 3]: 62% and 57%
Total Cell Count [2, 3]: 352 and 438
Population Apoptotic (%) [2, 4]: 79% and 66%
Population Fragmented Nuclei (%) [2, 4]: 5% and 4%
Population Healthy Nuclei (%) [2, 4]: 77%
Population Hoechst High Intensity Objects (%) [2, 4]: 15% and 9%
Population Membrane Permeable-Phenotype (%) [2, 4]: 0% and 1%
Population Mitochondria Different-Phenotype (%) [2, 4]: 60% and 59%
Population Mitotic Cells (%) [2, 4]: 20% and 33%
Population Normal (%) [2, 4]: 84% and 90%
Population Pyknosed Nuclei (%) [2, 4]: 16% and 17%
Population Tubulin-Different-Phenotype (%) [2, 4]: 80% and 76%
Total Cell Count [2, 4]: 304 and 297
Population Apoptotic (%) [2, 5]: 66% and 56%
Population Fragmented Nuclei (%) [2, 5]: 8% and 11%
Population Healthy Nuclei (%) [2, 5]: 78% and 74%
Population Hoechst High Intensity Objects (%) [2, 5]: 15% and 23%
Population Membrane Permeable-Phenotype (%) [2, 5]: 1%
Population Mitochondria Different-Phenotype (%) [2, 5]: 41% and 42%
Population Mitotic Cells (%) [2, 5]: 33% and 43%
